Among the data in ChEMBL document CHEMBL1127678, “Dianilinophthalimides: potent and selective, ATP-competitive inhibitors of the EGF-receptor protein tyrosine kinase” (J Med Chem, 1994) are IC50 values, retold here.

One assay has as its target Protein kinase C (PKC). In words: Inhibitory activity was determined against protein kinase C (PKC) from porcine brain. Set-up: species or system Sus scrofa.
Assay [1] has as its target Proto-oncogene tyrosine-protein kinase Src (Homo sapiens, UniProt P12931). In words: Inhibitory activity against c-src tyrosine kinase.
Assay [2] addresses Tyrosine-protein kinase ABL (Homo sapiens, UniProt P00519+P42684). In words: Inhibitory activity against v-abl tyrosine kinase. The assay is classed as protein assay.
Assay [3] addresses cAMP-dependent protein kinase alpha-catalytic subunit (Oryctolagus cuniculus, UniProt Q95J97). In words: Inhibitory activity was determined against protein kinase A (PKA) of rabbit. The procedure, abridged:
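PKA from rabbit muscle, kemptide (0.1 mg/mL) as substrate; compounds in DMSO (1% final).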

Assay [4] concerns the target Epidermal growth factor receptor (Homo sapiens, UniProt P00533). In words: Inhibitory activity against recombinant tyrosine kinase EGF-R (EGF-R ICD).
Assay [5] has as its target T1, Platelet-derived growth factor receptor (Mus musculus, UniProt P05622+P26618). In words: (§1) Inhibition of PDGF-dependent autophosphorylation of PDGF-R in mouse BALB/c3T3 cells. It is filed as functional, cell-based.
A short description of assay [6]: Inhibition of BALB/MK mouse epidermal keratinocyte proliferation. It is filed as functional. The procedure, abridged:
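Mouse BALB/MK keratinocytes (EGF-dependent; kept in calcium-free DMEM/HAM's F12 1:1 with 5% FCS and EGF 5 ng/mL), 10^4 cells/well, seeded and incubated overnight. Serial dilutions added in DMSO (1% final), then 5-day incubation. Cell number by methylene blue staining.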

Assay [7] deals with T1, Platelet-derived growth factor receptor. The description is as §1. It is filed as functional, cell-based. The procedure, abridged:
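Confluent BALB/c 3T3 cells (collagen-coated wells, 3–5 days, no medium change) in DMEM with 1 mg/mL BSA; serially diluted compound for 2 h, then PDGF 50 ng/mL for 10 min. Cells were methanol-fixed, and phosphotyrosine was detected by ELISA (anti-pTyr 4G10, ABC-AP, p-nitrophenyl phosphate, 405 nm).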
This is another data set of the same source.

Bounds are passed on as bounds.

As a reminder, the IC50 is the midpoint of a concentration-inhibition curve.

Chain of Proto-oncogene tyrosine-protein kinase Src (P12931 2-536 limits assumed): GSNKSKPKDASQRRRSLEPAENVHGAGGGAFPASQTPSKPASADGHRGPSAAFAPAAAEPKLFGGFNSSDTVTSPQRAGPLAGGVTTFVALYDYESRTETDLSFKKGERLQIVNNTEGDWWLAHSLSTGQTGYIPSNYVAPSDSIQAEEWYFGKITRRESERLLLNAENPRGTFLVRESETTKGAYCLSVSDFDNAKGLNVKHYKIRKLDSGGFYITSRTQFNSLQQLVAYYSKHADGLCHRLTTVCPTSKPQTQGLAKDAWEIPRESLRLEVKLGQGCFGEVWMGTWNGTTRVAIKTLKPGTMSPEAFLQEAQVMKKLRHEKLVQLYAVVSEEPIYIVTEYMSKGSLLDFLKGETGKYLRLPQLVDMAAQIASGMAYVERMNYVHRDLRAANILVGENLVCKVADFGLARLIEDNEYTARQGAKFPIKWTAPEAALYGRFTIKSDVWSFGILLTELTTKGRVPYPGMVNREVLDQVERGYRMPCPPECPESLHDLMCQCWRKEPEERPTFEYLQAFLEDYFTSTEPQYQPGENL
Chain of Epidermal growth factor receptor (P00533 whole entry): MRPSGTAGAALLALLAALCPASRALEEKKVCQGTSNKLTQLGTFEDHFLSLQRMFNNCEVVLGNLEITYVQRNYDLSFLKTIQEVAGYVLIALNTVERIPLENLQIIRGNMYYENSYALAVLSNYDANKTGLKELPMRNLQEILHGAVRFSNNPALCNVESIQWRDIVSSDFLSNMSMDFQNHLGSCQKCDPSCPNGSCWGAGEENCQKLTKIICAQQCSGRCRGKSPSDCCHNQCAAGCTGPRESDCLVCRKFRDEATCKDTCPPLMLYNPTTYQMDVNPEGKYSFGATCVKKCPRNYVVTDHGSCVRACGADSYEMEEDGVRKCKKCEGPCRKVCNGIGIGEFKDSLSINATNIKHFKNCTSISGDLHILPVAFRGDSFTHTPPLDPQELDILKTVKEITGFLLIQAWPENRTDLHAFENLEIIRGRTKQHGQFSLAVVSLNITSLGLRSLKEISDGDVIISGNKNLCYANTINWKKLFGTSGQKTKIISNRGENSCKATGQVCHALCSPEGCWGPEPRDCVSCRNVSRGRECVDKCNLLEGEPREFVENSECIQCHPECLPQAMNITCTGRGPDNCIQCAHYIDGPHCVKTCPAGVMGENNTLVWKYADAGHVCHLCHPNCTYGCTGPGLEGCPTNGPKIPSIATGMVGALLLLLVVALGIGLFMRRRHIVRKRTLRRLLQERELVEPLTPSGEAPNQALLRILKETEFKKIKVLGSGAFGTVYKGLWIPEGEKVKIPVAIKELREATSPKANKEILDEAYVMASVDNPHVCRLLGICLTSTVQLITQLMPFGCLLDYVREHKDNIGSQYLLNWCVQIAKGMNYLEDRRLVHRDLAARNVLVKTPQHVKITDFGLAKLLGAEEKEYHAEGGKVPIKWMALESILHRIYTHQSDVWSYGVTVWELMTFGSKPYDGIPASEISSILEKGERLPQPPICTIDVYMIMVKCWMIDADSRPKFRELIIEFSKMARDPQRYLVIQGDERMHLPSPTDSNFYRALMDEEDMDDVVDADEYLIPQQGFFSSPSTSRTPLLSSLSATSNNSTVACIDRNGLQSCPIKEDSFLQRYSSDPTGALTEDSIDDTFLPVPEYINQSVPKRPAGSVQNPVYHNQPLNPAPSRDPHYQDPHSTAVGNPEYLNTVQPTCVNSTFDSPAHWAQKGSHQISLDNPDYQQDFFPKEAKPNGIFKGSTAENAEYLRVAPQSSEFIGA

With `O=C1NC(=O)c2cc3c(cc21)N(c1ccccc1)CCN3c1ccccc1`, the IC50 against Protein kinase C (PKC) is 270 µM; in assay [1], greater than 50 µM; in assay [2] it was greater than 50 µM; in assay [3], greater than 500 µM.
Consider `O=C1NC(=O)c2cc(NC3CCCCC3)c(NC3CCCCC3)cc21`, for which the concentration for half-maximal inhibition (IC50) in assay [4] is greater than 50 µM; against Protein kinase C (PKC) it was greater than 100 µM; in assay [1], greater than 50 µM; in assay [2], greater than 50 µM; in assay [3], greater than 500 µM.
For the molecule `O=C1NC(=O)c2cc(Nc3ccc(O)cc3)c(Nc3ccc(O)cc3)cc21`, the IC50 against Protein kinase C (PKC) is 75 µM; in assay [1], 8 µM; in assay [2], 12 µM; in assay [3], greater than 500 µM.
On to `N#Cc1ccc(Nc2cc3c(cc2Nc2ccc(C#N)cc2)C(=O)NC3=O)cc1`, for which the figures for the IC50 (at Protein kinase C (PKC); in assay [3]) were greater than 100 µM and greater than 500 µM, respectively.
In the case of `CN(c1ccccc1)c1cc2c(cc1N(C)c1ccccc1)C(=O)NC2=O`, the IC50 against Protein kinase C (PKC) is greater than 500 µM; in assay [1], greater than 100 µM; in assay [2], greater than 50 µM; in assay [3] it was greater than 500 µM.
With `CC(=O)N(c1ccccc1)c1cc2c(cc1Nc1ccccc1)C(=O)NC2=O`, the figures for the IC50 (in assay [5]; on Protein kinase C (PKC); in assay [3]) were greater than 100 µM, greater than 100 µM and greater than 500 µM, respectively.
Turning to `COc1ccc(Nc2cc3c(cc2Nc2ccc(OC)cc2)C(=O)NC3=O)cc1`, the half-maximal inhibitory concentration (IC50) in assay [5] was greater than 100 µM; against Protein kinase C (PKC) it was 460 µM; in assay [2], greater than 50 µM; in assay [3] it was greater than 500 µM.
Consider `CN(c1ccccc1)c1cc2c(cc1Nc1ccccc1)C(=O)NC2=O`, for which the IC50 was greater than 500 µM at Protein kinase C (PKC), 1 µM in assay [1], greater than 50 µM in assay [2] and greater than 500 µM in assay [3].
Regarding `Cc1ccc(Nc2cc3c(cc2Nc2ccc(C)cc2)C(=O)NC3=O)cc1`, the IC50 in assay [5] was greater than 100 µM; against Protein kinase C (PKC), greater than 100 µM; in assay [1], greater than 100 µM; in assay [2], greater than 100 µM; in assay [3], greater than 500 µM.
Consider `O=C1NC(=O)c2cc(Nc3ccc(-c4ccccc4)cc3)c(Nc3ccc(-c4ccccc4)cc3)cc21`, for which the IC50 is greater than 100 µM in assay [5], greater than 500 µM on Protein kinase C (PKC) and greater than 500 µM in assay [3].
Turning to `O=C1c2cc(Nc3ccccc3)c(Nc3ccccc3)cc2C(=O)N1c1ccccc1`, the half-inhibitory concentration (IC50) in assay [5] was greater than 100 µM; in assay [6], greater than 50 µM; against Protein kinase C (PKC), greater than 100 µM; in assay [3], greater than 500 µM.
With `CN1C(=O)c2cc(Nc3ccccc3)c(Nc3ccccc3)cc2C1=O`, the IC50 in assay [5] was greater than 100 µM; against Protein kinase C (PKC), greater than 100 µM; in assay [3], greater than 500 µM.
On to `COC(=O)c1cc(Nc2ccc(F)cc2)c(Nc2ccc(F)cc2)cc1C(=O)OC`, for which the half-maximal inhibitory concentration (IC50) (at Protein kinase C (PKC); in assay [3]) was greater than 500 µM throughout.
With `COc1ccc(Nc2cc3c(cc2Nc2ccccc2)C(=O)NC3=O)cc1`, the IC50 in assay [5] was greater than 100 µM; at Protein kinase C (PKC), greater than 100 µM; in assay [1] it was 64 µM; in assay [2], greater than 100 µM; in assay [3] it was greater than 500 µM.
`O=C1NC(=O)c2cc(Nc3ccc(I)cc3)c(Nc3ccc(I)cc3)cc21`: the IC50 (against Protein kinase C (PKC); in assay [3]) was greater than 500 µM in each case.
Turning to `COC(=O)c1cc(Nc2ccccc2)c(Nc2ccccc2)cc1C(=O)OC`, the IC50 (on Protein kinase C (PKC); in assay [3]) was greater than 500 µM each time.
For `CCN(CC)c1ccc(Nc2cc3c(cc2Nc2ccc(N(CC)CC)cc2)C(=O)NC3=O)cc1`, the IC50 was greater than 500 µM at Protein kinase C (PKC), greater than 100 µM in assay [1], greater than 50 µM in assay [2] and greater than 500 µM in assay [3].
With `O=C1NC(=O)c2cc(Sc3ccccc3)c(Sc3ccccc3)cc21`, the values for the IC50 (on Protein kinase C (PKC); in assay [3]) were greater than 50 µM and greater than 500 µM, respectively.
With `O=C1NC(=O)c2cc(Nc3ccc(F)cc3)c(Nc3ccc(F)cc3)cc21` [CGP-53353], the 50% inhibitory concentration (IC50) is 100 µM in assay [5]; 32 µM against Protein kinase C (PKC); 50 µM in assay [1]; greater than 50 µM in assay [2]; greater than 500 µM in assay [3].
For `O=C1NC(=O)c2cc(Nc3ccccc3)c(Nc3ccccc3)cc21` [DAPH], the IC50 in assay [7] was 100 µM; against Protein kinase C (PKC) it was 80 µM; in assay [1], 16 µM; in assay [2], greater than 50 µM; in assay [3], greater than 500 µM.
For `O=C1NC(=O)C(c2c[nH]c3ccccc23)=C1c1c[nH]c2ccccc12` [RO-316233], the IC50 against Protein kinase C (PKC) worked out at 0.19 µM; in assay [2], 20 µM.
For the molecule `O=C1NC(=O)c2c1c1c3ccccc3[nH]c1c1[nH]c3ccccc3c21` [STAUROSPORINE AGLYCON], the IC50 in assay [3] is greater than 10 µM.
